# Measured values reported in paper PMC8921320 (The Journal of Biological Chemistry, 2022).
# pKd: −log10 of the molar value. Several values for one entry are separate records, joined by “and”; a condition that tells them apart may be missing. Equal entries are not always repeated. Where two headings read alike, the source gives them in different places. Square brackets hold non-standard residues; d marks the D form. Peptide text beside a SMILES is read from it. Orn(N5-OH,N5-Ac) = CC(=O)N(O)CCC[C@H](N)C(=O)O
# Assays:
# [1] = biological target: T1, EcoFepA (Escherichia coli, UniProt P05825, A720C); assay: Fluorescence quenching binding, EcoFepA-FM sensor
# T1 sequence (P05825 23-746 A720C): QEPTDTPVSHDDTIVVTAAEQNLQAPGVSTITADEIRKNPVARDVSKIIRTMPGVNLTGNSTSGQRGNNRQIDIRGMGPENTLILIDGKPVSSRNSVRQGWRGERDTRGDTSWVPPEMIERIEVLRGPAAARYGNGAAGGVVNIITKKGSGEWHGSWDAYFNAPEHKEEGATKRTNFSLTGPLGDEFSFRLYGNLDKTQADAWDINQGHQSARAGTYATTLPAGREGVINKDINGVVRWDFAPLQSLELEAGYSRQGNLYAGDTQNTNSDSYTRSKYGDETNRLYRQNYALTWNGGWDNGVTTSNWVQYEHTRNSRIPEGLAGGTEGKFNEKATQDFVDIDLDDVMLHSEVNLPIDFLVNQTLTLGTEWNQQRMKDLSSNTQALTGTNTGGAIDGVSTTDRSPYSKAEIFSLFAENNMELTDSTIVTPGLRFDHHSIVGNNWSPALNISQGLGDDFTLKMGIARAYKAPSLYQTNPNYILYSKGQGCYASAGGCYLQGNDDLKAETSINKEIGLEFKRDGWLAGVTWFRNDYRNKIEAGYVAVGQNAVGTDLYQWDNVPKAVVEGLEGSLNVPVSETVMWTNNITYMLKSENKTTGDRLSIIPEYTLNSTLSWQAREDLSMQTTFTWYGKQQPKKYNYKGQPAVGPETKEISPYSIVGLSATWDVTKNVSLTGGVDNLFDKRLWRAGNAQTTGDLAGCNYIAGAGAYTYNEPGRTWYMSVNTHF
# [2] = biological target: T2, EcoFepB (Escherichia coli, UniProt P0AEL6, T297C); assay: Fluorescence quenching binding, purified EcoFepB-FM sensor
# T2 sequence (P0AEL6 27-318 T297C): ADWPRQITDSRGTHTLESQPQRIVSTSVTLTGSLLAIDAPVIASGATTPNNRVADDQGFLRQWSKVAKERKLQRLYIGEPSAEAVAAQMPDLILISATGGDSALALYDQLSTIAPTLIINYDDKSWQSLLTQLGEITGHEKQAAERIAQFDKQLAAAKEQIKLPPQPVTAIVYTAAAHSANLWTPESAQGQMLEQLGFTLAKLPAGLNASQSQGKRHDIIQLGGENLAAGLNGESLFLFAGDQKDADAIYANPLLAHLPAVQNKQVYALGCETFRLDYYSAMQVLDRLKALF
# In short: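 His-tagged T297C FepB expressed from pET28 in E. coli and purified by metal affinity chromatography. Labeled with 5 μM fluorescein maleimide at pH 6.77 for 15 min, then repurified by gel filtration. Apo or ferric siderophores added at increasing concentrations, with three quenching determinations per concentration. Mean values fitted to a single-site binding model to give KD.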
# [3] = system: AbaFepA; type: binding, Acinetobacter baumannii
# [4] = system: EcoCir; assay: Fluorescence quenching binding, EcoCir-FM sensor; parameters: species or system Escherichia coli
# In short: (§1)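 Cys-mutant receptor made in E. coli hosts (entA, tonB+ or ΔtonB) grown in iron-deficient MOPS at 37 °C to late exponential phase. Cells washed in 50 mM NaHPO₄ pH 6.7, labeled in situ with 5 μM fluorescein maleimide for 15 min at 37 °C, quenched with 100 μM β-mercaptoethanol, then resuspended in PBS + 0.2% glucose. Binding used 2.5 × 10⁷ cells in 2 ml, stirred at 37 °C. Iron complex added stepwise; 520 nm emission quenching read in triplicate; 1-F/F₀ vs [ligand] fitted to single-site model for KD.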
# [5] = system: AbaPirA; assay: Fluorescence quenching binding, AbaPirA-FM sensor; parameters: species or system Acinetobacter baumannii
# In short: as §1
# [6] = system: EcoFiu; assay: Fluorescence quenching binding, EcoFiu-FM sensor; parameters: species or system Escherichia coli
# In short: as §1
# [7] = system: AbaPiuA; assay: Fluorescence quenching binding, AbaPiuA-FM sensor; parameters: species or system Acinetobacter baumannii
# In short: as §1
# [8] = biological target: T3, KpnIroN (Klebsiella pneumoniae, UniProt A0ACD7U953, T234C); assay: Fluorescence quenching binding, KpnIroN-FM sensor
# T3 sequence (A0ACD7U953 25-724 T234C): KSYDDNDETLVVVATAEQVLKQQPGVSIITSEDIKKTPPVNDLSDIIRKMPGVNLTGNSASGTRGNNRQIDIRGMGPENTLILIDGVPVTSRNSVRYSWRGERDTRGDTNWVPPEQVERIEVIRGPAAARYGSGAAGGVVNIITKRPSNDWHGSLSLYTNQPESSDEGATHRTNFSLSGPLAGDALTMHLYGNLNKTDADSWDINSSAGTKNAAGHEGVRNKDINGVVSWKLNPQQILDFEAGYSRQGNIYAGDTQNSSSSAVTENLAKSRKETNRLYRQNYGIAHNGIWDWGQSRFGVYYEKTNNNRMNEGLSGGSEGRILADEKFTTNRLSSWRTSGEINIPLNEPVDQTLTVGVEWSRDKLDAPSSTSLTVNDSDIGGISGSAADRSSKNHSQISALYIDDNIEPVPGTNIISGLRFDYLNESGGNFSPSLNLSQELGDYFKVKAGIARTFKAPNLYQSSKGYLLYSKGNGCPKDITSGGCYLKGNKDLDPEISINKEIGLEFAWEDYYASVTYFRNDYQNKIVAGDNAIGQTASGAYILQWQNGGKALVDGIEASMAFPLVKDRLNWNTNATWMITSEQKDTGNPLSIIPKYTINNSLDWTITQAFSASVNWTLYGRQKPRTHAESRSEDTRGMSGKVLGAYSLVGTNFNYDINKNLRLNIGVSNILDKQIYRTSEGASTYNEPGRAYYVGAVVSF
# In short: as §1
# [9] = biological target: T4, EcoIutA (Escherichia coli, UniProt B7LI14, T574C); assay: Fluorescence quenching binding, EcoIutA-FM sensor
# T4 sequence (B7LI14 26-733 T574C): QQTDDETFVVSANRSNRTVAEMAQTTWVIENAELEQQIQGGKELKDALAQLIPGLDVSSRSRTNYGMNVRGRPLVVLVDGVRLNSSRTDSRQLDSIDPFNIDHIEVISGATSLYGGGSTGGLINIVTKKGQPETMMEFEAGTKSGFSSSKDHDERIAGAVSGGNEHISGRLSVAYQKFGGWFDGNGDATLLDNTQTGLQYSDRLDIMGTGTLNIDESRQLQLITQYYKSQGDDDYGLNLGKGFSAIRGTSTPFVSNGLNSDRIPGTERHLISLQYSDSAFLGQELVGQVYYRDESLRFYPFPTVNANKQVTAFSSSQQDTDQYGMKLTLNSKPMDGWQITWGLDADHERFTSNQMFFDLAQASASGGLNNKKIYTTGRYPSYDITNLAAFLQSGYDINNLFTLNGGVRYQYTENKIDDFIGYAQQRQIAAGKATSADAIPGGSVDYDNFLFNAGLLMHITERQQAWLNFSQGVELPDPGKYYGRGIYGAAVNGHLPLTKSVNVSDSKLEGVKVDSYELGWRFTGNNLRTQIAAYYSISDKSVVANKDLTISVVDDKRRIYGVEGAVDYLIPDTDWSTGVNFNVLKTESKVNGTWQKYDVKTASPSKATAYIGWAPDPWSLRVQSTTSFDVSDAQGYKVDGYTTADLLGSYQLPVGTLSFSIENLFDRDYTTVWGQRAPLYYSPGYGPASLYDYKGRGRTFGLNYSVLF
# [10] = biological target: human siderocalin (HsaSCN) (Homo sapiens, UniProt P80188, Q148C); assay: Fluorescence quenching binding, purified HsaSCN-FM sensor; conditions: HsaSCN-FM (Q128C), purified protein
# [11] = biological target: T5, PaeFpvA (Pseudomonas aeruginosa, UniProt P48632, T660C); assay: Fluorescence quenching binding, PaeFpvA-FM sensor
# T5 sequence (P48632 44-815 T660C): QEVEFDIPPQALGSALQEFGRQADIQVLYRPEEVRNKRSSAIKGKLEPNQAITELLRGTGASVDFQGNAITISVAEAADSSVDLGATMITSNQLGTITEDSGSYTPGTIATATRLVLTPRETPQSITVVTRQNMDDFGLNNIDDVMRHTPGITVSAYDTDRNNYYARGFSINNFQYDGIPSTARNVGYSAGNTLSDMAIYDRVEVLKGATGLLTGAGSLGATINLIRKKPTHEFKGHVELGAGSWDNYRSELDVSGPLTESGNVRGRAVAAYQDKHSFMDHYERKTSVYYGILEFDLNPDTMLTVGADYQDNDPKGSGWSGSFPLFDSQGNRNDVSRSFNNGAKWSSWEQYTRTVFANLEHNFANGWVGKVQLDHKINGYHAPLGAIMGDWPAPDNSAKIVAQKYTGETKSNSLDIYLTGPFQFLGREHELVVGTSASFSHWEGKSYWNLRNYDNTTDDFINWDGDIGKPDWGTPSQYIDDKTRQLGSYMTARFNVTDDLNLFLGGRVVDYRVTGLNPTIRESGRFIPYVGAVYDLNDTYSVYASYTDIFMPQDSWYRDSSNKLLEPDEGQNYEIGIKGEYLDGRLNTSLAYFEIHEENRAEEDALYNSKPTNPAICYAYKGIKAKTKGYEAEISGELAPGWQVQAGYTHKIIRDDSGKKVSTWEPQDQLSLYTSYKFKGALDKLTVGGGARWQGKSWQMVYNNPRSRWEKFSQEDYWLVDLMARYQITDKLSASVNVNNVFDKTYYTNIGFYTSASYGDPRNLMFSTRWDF
# In short: as §1
# [12] = biological target: T1, EcoFepA; conditions: cited from earlier work
# [13] = biological target: T3, KpnIroN; conditions: cited from earlier work
# [14] = system: Iron-deficient Gram-negative bacteria, with maximally expressed chromosomal FepA; conditions: cited from earlier work
# [15] = biological target: KpnFyuA (Klebsiella pneumoniae, UniProt A4GZD6, S653C); assay: Fluorescence quenching binding, KpnFyuA-FM sensor; conditions: 50% quenching
# human siderocalin (HsaSCN), sequence (P80188 21-198 Q148C): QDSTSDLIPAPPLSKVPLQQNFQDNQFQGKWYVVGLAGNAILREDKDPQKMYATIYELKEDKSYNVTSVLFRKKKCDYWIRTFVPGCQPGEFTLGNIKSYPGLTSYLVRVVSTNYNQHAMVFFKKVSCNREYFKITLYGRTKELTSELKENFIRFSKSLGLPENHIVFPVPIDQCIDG
compound,measurement,setting,value
"O=C(N[C@H]1COC(=O)[C@@H](NC(=O)c2cccc(O)c2O)COC(=O)[C@@H](NC(=O)c2cccc(O)c2O)COC1=O)c1cccc(O)c1O [Ent, enterobactin]",pKd,[1],7.57
same,binding (in words),[2],bound
"CC(C)(O/N=C(\C(=O)N[C@@H]1C(=O)N2C(C(=O)[O-])=C(C[N+]3(CCNC(=O)c4ccc(O)c(O)c4Cl)CCCC3)CS[C@H]12)c1csc(N)n1)C(=O)O [FDC, cefidericol]",binding (in words),[3],bound
same,binding (in words),[4],bound
same,binding (in words),[5],bound
same,binding (in words),[6],bound
same,binding (in words),[7],bound
same,binding (in words),[8],bound
"CC(=O)N([O-])CCC[C@@H]1NC(=O)CNC(=O)CNC(=O)CNC(=O)[C@H](CCCN([O-])C(C)=O)NC(=O)[C@H](CCCN([O-])C(C)=O)NC1=O.[Fe+3] [Fc, ferrichrome] (cyclo(GGG[Orn(N5-OH,N5-Ac)][Orn(N5-OH,N5-Ac)][Orn(N5-OH,N5-Ac)]))",binding (in words),[9],did not measurably bind
same,pKd,[10],6.96
"CC(=O)N(O)CCCC[C@H](NC(=O)CC(O)(CC(=O)N[C@@H](CCCCN(O)C(C)=O)C(=O)O)C(=O)O)C(=O)O.[Fe+3] [FeAbn, ferric aerobactin]",pKd,"[9]; EcoIutA-FM sensor, fluorescence quenching",8.22
O=C(O)c1cccc(O)c1O.[Fe+3] [FeDHB],binding (in words),[6],did not bind
same,binding (in words),[11],weakly bound
same,binding (in words),[2],bound
same,pKd,[10],6.48
"O=C(N[C@H]1COC(=O)[C@@H](NC(=O)c2cccc(O)c2O)COC(=O)[C@@H](NC(=O)c2cccc(O)c2O)COC1=O)c1cccc(O)c1O.[Fe+3] [FeEnt, ferric enterobactin]",fold higher affinity for FeEnt than for FeGEnt,[1]; EcoFepA-FM,~300 fold
same,pKd,"[3]; AbaFepA-FM sensor, fluorescence quenching",~7.60 and 7.77
same,binding (in words),[4],bound
same,binding (in words),[6],bound
same,binding (in words),[11],weakly bound
same,pKd,"[2]; EcoFepB-FM (T297C), purified protein",4.37
same,fold less affinity than EcoFepA,"[2]; FeEnt, EcoFepB-FM vs EcoFepA",about 100 fold
same,pKd,[10],7.92 to 8.00
same,pKd,"[12]; ref 53, 68, 69, 70",9.40 to 10.00
same,pKd,[12]; ref 53,9.40
same,pKd,[13],9.40
same,transport rate,[14],~50 pmol/10^9 cells/min
CC(C)(C1=N[C@@](C)(C(=O)O)CS1)[C@H](O)[C@@H]1CS[C@H]([C@H]2CSC(c3ccccc3O)=N2)N1.[Fe+3] [FeYbt],pKd,[15],9.00
same,pKd,[10],4.96
